Data taken from ChEMBL document CHEMBL1132192, “Design, synthesis, and evaluation of conformationally constrained tongs, new inhibitors of HIV-1 protease dimerization” (J Med Chem, 1999).
Numbered stars: 1 amine (or outer) side, 2 acyl side, 3 side chain; on linkers, the order of the positions; unused ones are H or OH. Bridge positions count the residues as written; N and C are the ends. Square brackets hold non-standard residues; d marks the D form. Peptide text beside a SMILES is read from it. I, II: the chains in the order shown. * marks the point of attachment. ξ: configuration not given here. Naphthalene(2,7-(OC3H6CO)2) = O=C(CCCOc1ccc2ccc(OCCCC(=O)[*:2])cc2c1)[*:1]; X1 = COC(=O)CCCOc1ccc2ccc(OCCCC(=O)*)cc2c1; Thr(3ξ) = CC(O)[C@H](N)C(=O)O

These compounds were tested against T1, Human immunodeficiency virus type 1 protease (Human immunodeficiency virus 1, UniProt Q72874) (assay: Inhibition of plasmid pET9c-PR expressing HIV-1 protease (No inhibition)).

| SMILES | IC50 |
| --- | --- |
| COC(=O)[C@H](Cc1ccc(O)cc1)NC(=O)[C@H](CC(C)C)NC(=O)[C@@H](NC(=O)CCCOc1ccc2ccc(OCCCC(=O)N[C@H](C(=O)N[C@@H](CC(C)C)C(=O)N[C@@H](Cc3ccc(O)cc3)C(=O)OC)C(C)O)cc2c1)C(C)O (stereo not given in full) | Not Active |
| COC(=O)[C@@H](NC(=O)[C@H](CC(C)C)NC(=O)[C@@H](NC(=O)CCCOc1cccc(OCCCC(=O)N[C@H](C(=O)N[C@@H](CC(C)C)C(=O)N[C@H](C(=O)OC)C(C)C)C(C)C)c1)C(C)C)C(C)C | Not Active |
| CC(C)C[C@H](NC(=O)[C@@H](NC(=O)CCCOc1ccc2ccc(OCCCC(=O)N[C@H](C(=O)N[C@@H](CC(C)C)C(=O)N[C@H](C(=O)OCc3ccccc3)C(C)C)C(C)O)cc2c1)C(C)O)C(=O)N[C@H](C(=O)OCc1ccccc1)C(C)C (stereo not given in full) | Not Active |
| CC[C@@H](C)[C@H](NC(=O)[C@H](CCC(N)=O)NC(=O)CCCOc1ccc2ccc(OCCCC(=O)N[C@@H](CCC(N)=O)C(=O)N[C@H](C(=O)OC)[C@H](C)CC)cc2c1)C(=O)OC | Not Active |
| COC(=O)CCCOc1ccc2ccc(OCCCC(=O)N[C@H](C(=O)N[C@@H](CC(C)C)C(=O)N[C@H](C(=O)OC)C(C)C)C(C)C)cc2c1 | Not Active |
| COC(=O)[C@@H](NC(=O)[C@@H](NC(=O)[C@H](CC(C)C)NC(=O)[C@@H](NC(=O)CCCOc1ccc2ccc(OCCCC(=O)N[C@H](C(=O)N[C@@H](CC(C)C)C(=O)N[C@H](C(=O)N[C@H](C(=O)OC)C(C)C)C(C)C)[C@@H](C)O)cc2c1)[C@@H](C)O)C(C)C)C(C)C (I: TLVV-OMe / II: TLVV-OMe; linker I:N-II:N via Naphthalene(2,7-(OC3H6CO)2)) | Not Active |
| CC[C@H](C)[C@H](NC(=O)[C@H](CCC(N)=O)NC(=O)CCCOc1cccc(OCCCC(=O)N[C@@H](CCC(N)=O)C(=O)N[C@H](C(=O)N[C@H](C(=O)N[C@@H](CC(C)C)C(=O)OC)C(C)O)[C@@H](C)CC)n1)C(=O)N[C@H](C(=O)N[C@@H](CC(C)C)C(=O)OC)C(C)O (stereo not given in full) | Not Active |
| CC[C@@H](C)[C@H](NC(=O)[C@H](CCC(N)=O)NC(=O)CCCOc1cccc(OCCCC(=O)N[C@@H](CCC(N)=O)C(=O)N[C@H](C(=O)OC)[C@H](C)CC)c1)C(=O)OC | Not Active |
| COC(=O)[C@@H](NC(=O)[C@H](CC(C)C)NC(=O)[C@@H](NC(=O)CCCOc1ccc2ccc(OCCCC(=O)N[C@H](C(=O)N[C@@H](CC(C)C)C(=O)N[C@H](C(=O)OC)C(C)C)C(C)O)cc2c1)C(C)O)C(C)C (stereo not given in full) | Not Active |
| CC[C@H](C)[C@H](NC(=O)[C@H](CCC(N)=O)NC(=O)CCCOc1ccc2ccc(OCCCC(=O)OC)cc2c1)C(=O)N[C@H](C(=O)N[C@@H](CC(C)C)C(=O)OC)C(C)O (stereo partly drawn) (X1-QI[Thr(3ξ)]L-OMe) | Not Active |
| COC(=O)CCCOc1ccc2ccc(OCCCC(=O)N[C@H](C(=O)N[C@@H](CC(C)C)C(=O)N[C@@H](Cc3ccc(O)cc3)C(=O)OC)C(C)O)cc2c1 (stereo not given in full) | Not Active |
| CC[C@H](C)[C@H](NC(=O)[C@H](CCC(N)=O)NC(=O)CCCOc1ccc2ccc(OCCCC(=O)N[C@@H](CCC(N)=O)C(=O)N[C@H](C(=O)N[C@H](C(=O)N[C@@H](CC(C)C)C(=O)OC)C(C)O)[C@@H](C)CC)cc2c1)C(=O)N[C@H](C(=O)N[C@@H](CC(C)C)C(=O)OC)C(C)O (stereo partly drawn) (I: QI[Thr(3ξ)]L-OMe / II: QI[Thr(3ξ)]L-OMe; linker I:N-II:N via Naphthalene(2,7-(OC3H6CO)2)) | Not Active |
| CC(C)C[C@H](NC(=O)[C@@H](NC(=O)CCCOc1cccc(OCCCC(=O)N[C@H](C(=O)N[C@@H](CC(C)C)C(=O)N[C@H](C(=O)O)C(C)C)C(C)O)c1)C(C)O)C(=O)N[C@H](C(=O)O)C(C)C (stereo not given in full) | Not Active |
| COC(=O)[C@@H](NC(=O)[C@@H](NC(=O)CCCOc1cccc(OCCCC(=O)N[C@H](C(=O)N[C@H](C(=O)OC)C(C)C)C(C)O)n1)C(C)O)C(C)C (stereo not given in full) | Not Active |

These compounds were tested against Human immunodeficiency virus type 1 protease (Human immunodeficiency virus 1) (UniProt Q72874) (assay: The compound was tested for HIV-1 protease inhibitory activity against plasmid pET9c-PR expressing HIV-1 protease at 4.5 uM).
Procedure, shortened: (§1)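 Recombinant HIV-1 protease (expressed from pET9c-PR), 7.5 nM final, prediluted in buffer with 1 mg/mL BSA. Inhibitor was mixed with fluorogenic substrate (5.2 μM final) and the reaction started with enzyme. Fluorescence rise at 490 nm (excitation 340 nm) was followed for 5 min at 30 °C.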

| SMILES | inhibition |
| --- | --- |
| COC(=O)CCCOc1ccc2ccc(OCCCC(=O)N[C@H](C(=O)N[C@@H](CC(C)C)C(=O)N[C@H](C(=O)OC)C(C)C)C(C)O)cc2c1 (stereo not given in full) | 30% |

The compounds below were run against Human immunodeficiency virus type 1 protease (Human immunodeficiency virus 1) (UniProt Q72874) (assay: The compound was tested for HIV-1 protease inhibitory activity against plasmid pET9c-PR expressing HIV-1 protease at 6.7 uM).
Procedure, shortened: as §1

| SMILES | inhibition |
| --- | --- |
| COC(=O)[C@@H](NC(=O)[C@H](CC(C)C)NC(=O)[C@@H](NC(=O)CCCOc1cccc(OCCCC(=O)N[C@H](C(=O)N[C@@H](CC(C)C)C(=O)N[C@H](C(=O)OC)C(C)C)C(C)O)n1)C(C)O)C(C)C (stereo not given in full) | 30% |

The compounds below were run against Human immunodeficiency virus type 1 protease (Human immunodeficiency virus 1) (UniProt Q72874) (assay: The compound was tested for HIV-1 protease inhibitory activity against plasmid pET9c-PR expressing HIV-1 protease at 7 uM).
Procedure, shortened: as §1

| SMILES | inhibition |
| --- | --- |
| COC(=O)CCCOc1ccc2ccc(OCCCC(=O)N[C@H](C(=O)N[C@@H](CC(C)C)C(=O)N[C@@H](CC(N)=O)C(=O)N[C@@H](Cc3ccccc3)C(=O)OC)C(C)O)cc2c1 (stereo not given in full) (X1-[Thr(3ξ)]LNF-OMe) | 30% |

The compounds below were run against Human immunodeficiency virus type 1 protease (Human immunodeficiency virus 1) (UniProt Q72874) (assay: The compound was tested for HIV-1 protease inhibitory activity against plasmid pET9c-PR expressing HIV-1 protease. activity is expressed as Kid value.).
Procedure, shortened: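 Dissociative (antidimer) inhibition was analysed by the Zhang kinetic method. Fluorogenic substrate was held at 5.2 μM ([S]0 ≪ Km, Km = 103 μM), with at least five HIV-1 protease (pET9c-PR) levels (2.37–11.8 nM) at several inhibitor concentrations. Runs were at pH 4.7 acetate buffer, 30 °C, fluorescence 340/490 nm. Kid was taken from regression fits of [E]0/√vi versus √vi.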

| SMILES | Kid |
| --- | --- |
| CC[C@@H](C)[C@H](NC(=O)[C@@H](NC(=O)CCCOc1cccc(OCCCC(=O)N[C@H](C(=O)N[C@H](C(=O)N[C@H](C(=O)OC)C(C)C)[C@H](C)CC)C(C)O)n1)C(C)O)C(=O)N[C@H](C(=O)OC)C(C)C (stereo not given in full) | 1.4 µM |
| COC(=O)[C@H](Cc1ccccc1)NC(=O)[C@H](CC(N)=O)NC(=O)[C@H](CC(C)C)NC(=O)[C@@H](NC(=O)CCCOc1ccc2ccc(OCCCC(=O)N[C@H](C(=O)N[C@@H](CC(C)C)C(=O)N[C@@H](CC(N)=O)C(=O)N[C@@H](Cc3ccccc3)C(=O)OC)C(C)O)cc2c1)C(C)O (stereo not given in full) (I: [Thr(3ξ)]LNF-OMe / II: [Thr(3ξ)]LNF-OMe; linker I:N-II:N via Naphthalene(2,7-(OC3H6CO)2)) | 1 µM |
| COC(=O)[C@H](CC(C)C)NC(=O)[C@H](CC(C)C)NC(=O)CNC(=O)CCCOc1cccc(OCCCC(=O)NCC(=O)N[C@@H](CC(C)C)C(=O)N[C@@H](CC(C)C)C(=O)OC)n1 | 4.5 µM |
| COC(=O)[C@@H](NC(=O)[C@H](CC(C)C)NC(=O)[C@@H](NC(=O)CCCOc1ccc2ccc(OCCCC(=O)N[C@H](C(=O)N[C@@H](CC(C)C)C(=O)N[C@H](C(=O)OC)C(C)C)C(C)C)cc2c1)C(C)C)C(C)C | 0.56 µM |

What follows are compounds tested against T1, Human immunodeficiency virus type 1 protease (assay: The compound was tested for HIV-1 protease inhibitory activity against plasmid pET9c-PR expressing HIV-1 protease.).

| SMILES | IC50 |
| --- | --- |
| COC(=O)CCCOc1ccc2ccc(OCCCC(=O)N[C@H](C(=O)N[C@@H](CC(C)C)C(=O)N[C@H](C(=O)N[C@H](C(=O)OC)C(C)C)C(C)C)C(C)O)cc2c1 (stereo not given in full) (X1-[Thr(3ξ)]LVV-OMe) | 10 µM |
| CC(C)C[C@H](NC(=O)[C@@H](NC(=O)CCCOc1ccc2ccc(OCCCC(=O)N[C@H](C(=O)N[C@@H](CC(C)C)C(=O)N[C@H](C(=O)O)C(C)C)C(C)O)cc2c1)C(C)O)C(=O)N[C@H](C(=O)O)C(C)C (stereo not given in full) | 10 µM |
| COC(=O)[C@@H](NC(=O)[C@H](CC(C)C)NC(=O)[C@@H](NC(=O)CCCOc1cccc(OCCCC(=O)N[C@H](C(=O)N[C@@H](CC(C)C)C(=O)N[C@H](C(=O)OC)C(C)C)C(C)C)n1)C(C)C)C(C)C | 3 µM |
| CC[C@@H](C)[C@H](NC(=O)[C@@H](NC(=O)CCCOc1cccc(OCCCC(=O)N[C@H](C(=O)N[C@H](C(=O)N[C@H](C(=O)OC)C(C)C)[C@H](C)CC)C(C)O)n1)C(C)O)C(=O)N[C@H](C(=O)OC)C(C)C (stereo not given in full) | 4.2 µM |
| COC(=O)[C@H](Cc1ccccc1)NC(=O)[C@H](CC(N)=O)NC(=O)[C@H](CC(C)C)NC(=O)[C@@H](NC(=O)CCCOc1ccc2ccc(OCCCC(=O)N[C@H](C(=O)N[C@@H](CC(C)C)C(=O)N[C@@H](CC(N)=O)C(=O)N[C@@H](Cc3ccccc3)C(=O)OC)C(C)O)cc2c1)C(C)O (stereo not given in full) (I: [Thr(3ξ)]LNF-OMe / II: [Thr(3ξ)]LNF-OMe; linker I:N-II:N via Naphthalene(2,7-(OC3H6CO)2)) | 4.4 µM |
| COC(=O)[C@H](Cc1ccccc1)NC(=O)[C@H](CC(N)=O)NC(=O)[C@H](CC(C)C)NC(=O)[C@@H](NC(=O)CCCOc1cccc(OCCCC(=O)N[C@H](C(=O)N[C@@H](CC(C)C)C(=O)N[C@@H](CC(N)=O)C(=O)N[C@@H](Cc2ccccc2)C(=O)OC)C(C)O)n1)C(C)O (stereo not given in full) | 10 µM |
| COC(=O)[C@H](CC(C)C)NC(=O)[C@H](CC(C)C)NC(=O)CNC(=O)CCCOc1cccc(OCCCC(=O)NCC(=O)N[C@@H](CC(C)C)C(=O)N[C@@H](CC(C)C)C(=O)OC)n1 | 16 µM |
| COC(=O)[C@@H](NC(=O)[C@H](CC(C)C)NC(=O)[C@@H](NC(=O)CCCOc1ccc2ccc(OCCCC(=O)N[C@H](C(=O)N[C@@H](CC(C)C)C(=O)N[C@H](C(=O)OC)C(C)C)C(C)C)cc2c1)C(C)C)C(C)C | 2 µM |
| CC(C)C[C@H](NC(=O)[C@@H](NC(=O)CCCOc1cccc(OCCCC(=O)N[C@H](C(=O)N[C@@H](CC(C)C)C(=O)N[C@H](C(=O)O)C(C)C)C(C)O)n1)C(C)O)C(=O)N[C@H](C(=O)O)C(C)C (stereo not given in full) | 34 µM |
